Key:
[1] = molecular target: T1, Ras guanyl-releasing protein 3 (Homo sapiens, UniProt Q8IV61); test: Displacement of [3H]PDBu from full length MBP-tagged human RasGRP3 expressed in Escherichia coli BL21 (DE3) after 5 mins by scintillation counting
T1 sequence (Q8IV61 whole entry): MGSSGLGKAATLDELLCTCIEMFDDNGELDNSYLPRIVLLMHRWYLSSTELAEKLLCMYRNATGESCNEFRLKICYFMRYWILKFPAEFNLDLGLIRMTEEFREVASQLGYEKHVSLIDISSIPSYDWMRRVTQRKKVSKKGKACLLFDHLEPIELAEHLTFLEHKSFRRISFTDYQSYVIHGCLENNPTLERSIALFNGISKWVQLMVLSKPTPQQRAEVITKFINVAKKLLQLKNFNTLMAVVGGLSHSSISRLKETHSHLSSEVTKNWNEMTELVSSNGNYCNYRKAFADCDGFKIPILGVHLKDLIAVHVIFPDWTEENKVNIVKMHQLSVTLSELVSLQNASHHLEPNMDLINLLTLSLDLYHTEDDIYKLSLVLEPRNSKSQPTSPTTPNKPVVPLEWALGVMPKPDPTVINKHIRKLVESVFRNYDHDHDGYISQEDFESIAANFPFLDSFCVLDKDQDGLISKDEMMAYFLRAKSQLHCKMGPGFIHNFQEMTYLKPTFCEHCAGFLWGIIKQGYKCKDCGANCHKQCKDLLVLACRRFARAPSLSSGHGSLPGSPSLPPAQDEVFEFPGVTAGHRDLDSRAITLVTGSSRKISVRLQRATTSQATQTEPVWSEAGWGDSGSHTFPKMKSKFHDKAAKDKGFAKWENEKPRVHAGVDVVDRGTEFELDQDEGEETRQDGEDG
In short: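 Competition of [3H]PDBu binding by polyethylene glycol precipitation, with 100 µg/ml phosphatidylserine and ≤0.003% Triton X-100, 5 min at 37 °C. Proteins: full-length purified human PKCα, PKCε; full-length RasGRP1; MBP-RasGRP3 from E. coli BL21(DE3) induced with 0.3 mM IPTG 6 h at room temperature. Ki mean ± SEM of ≥2 experiments, triplicate points.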

[2] = molecular target: T2, RAS guanyl-releasing protein 1 (Homo sapiens, UniProt O95267); test: Activation of GFP-tagged RasGRP1 (unknown origin) expressed in HEK293 cells after 30 mins by immunoblot method; format: cell-based
T2 sequence (O95267 whole entry): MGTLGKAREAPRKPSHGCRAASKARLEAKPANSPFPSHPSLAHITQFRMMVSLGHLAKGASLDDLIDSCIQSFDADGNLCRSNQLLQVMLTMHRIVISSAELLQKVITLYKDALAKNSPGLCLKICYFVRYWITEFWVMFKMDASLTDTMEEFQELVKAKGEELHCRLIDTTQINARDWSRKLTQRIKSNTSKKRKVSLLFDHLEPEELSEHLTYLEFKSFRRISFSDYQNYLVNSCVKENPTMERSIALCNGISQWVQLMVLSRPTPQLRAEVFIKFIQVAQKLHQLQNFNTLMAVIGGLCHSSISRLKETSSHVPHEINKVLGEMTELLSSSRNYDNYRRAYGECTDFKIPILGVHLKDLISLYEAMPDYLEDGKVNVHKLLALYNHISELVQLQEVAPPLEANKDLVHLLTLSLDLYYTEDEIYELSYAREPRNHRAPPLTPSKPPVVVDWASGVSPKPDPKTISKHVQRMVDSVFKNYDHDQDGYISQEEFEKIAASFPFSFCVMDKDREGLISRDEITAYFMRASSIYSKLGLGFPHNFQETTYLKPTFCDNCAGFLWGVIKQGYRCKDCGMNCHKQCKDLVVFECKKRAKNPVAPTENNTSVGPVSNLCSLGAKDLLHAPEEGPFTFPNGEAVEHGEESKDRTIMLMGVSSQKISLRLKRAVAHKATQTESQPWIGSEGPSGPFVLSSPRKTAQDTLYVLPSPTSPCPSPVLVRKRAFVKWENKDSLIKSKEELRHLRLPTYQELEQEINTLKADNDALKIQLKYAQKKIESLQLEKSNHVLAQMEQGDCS
In short: (§1)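 Cells expressing GFP-RasGRP1/3 (HEK293 or LNCaP, 48 h after plating, transfected; expression checked by fluorescence 24-48 h later) or Ramos with endogenous RasGRP3 treated with half-log increasing concentrations (max 10 µM), 1000 nM PMA or DMSO, 37 °C, 30 min, 5% CO2. RasGTP by Raf1 RBD bead pulldown and anti-Pan-Ras immunoblot; pERK by western blot. Band intensities normalized to 1000 nM PMA; EC50 from n = 3.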

[3] = molecular target: T1, Ras guanyl-releasing protein 3; test: Activation of GFP-tagged RasGRP3 (unknown origin) expressed in human LNCAP cells after 30 mins by immunoblot method; format: cell-based; in short: as §1
[4] = molecular target: Protein kinase C delta type (Homo sapiens, UniProt Q05655); test: Activation of PKCdelta in human Ramos cells expressing RasGRP3 assessed as phosphorylation at ser299 residues after 30 mins by immunoblot method; format: cell-based
Protein kinase C delta type, sequence (Q05655 whole entry): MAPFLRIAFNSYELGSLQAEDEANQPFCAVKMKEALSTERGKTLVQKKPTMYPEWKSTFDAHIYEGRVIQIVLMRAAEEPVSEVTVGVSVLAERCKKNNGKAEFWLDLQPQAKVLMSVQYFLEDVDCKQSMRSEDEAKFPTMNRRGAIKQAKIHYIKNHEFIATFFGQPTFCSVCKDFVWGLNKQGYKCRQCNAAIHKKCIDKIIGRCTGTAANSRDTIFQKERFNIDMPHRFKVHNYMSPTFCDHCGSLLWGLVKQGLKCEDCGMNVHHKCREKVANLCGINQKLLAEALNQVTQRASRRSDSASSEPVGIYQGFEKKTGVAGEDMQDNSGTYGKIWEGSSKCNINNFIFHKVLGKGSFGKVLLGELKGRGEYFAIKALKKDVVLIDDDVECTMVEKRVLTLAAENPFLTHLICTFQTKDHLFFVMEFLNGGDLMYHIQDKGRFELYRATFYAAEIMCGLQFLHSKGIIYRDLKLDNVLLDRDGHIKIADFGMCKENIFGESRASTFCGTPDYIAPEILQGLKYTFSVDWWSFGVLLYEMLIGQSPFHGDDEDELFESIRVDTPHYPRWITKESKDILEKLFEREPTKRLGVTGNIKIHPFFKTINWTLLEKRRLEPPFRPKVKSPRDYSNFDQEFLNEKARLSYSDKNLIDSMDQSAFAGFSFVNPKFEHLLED
In short: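 PKCδ activation read as phospho-S299 on western blots of lysates (50 µg protein, 10% SDS-PAGE, milk blocking, anti-PKCδS299 overnight). Cells: GFP-RasGRP1/3-transfected HEK293 or LNCaP, or Ramos, treated 30 min at 37 °C with half-log doses (maximum 10 µM), 1000 nM PMA or DMSO. Scanned intensities normalized to 1000 nM PMA; EC50 mean ± SEM, n = 3; values above 10 µM extrapolated.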

[5] = molecular target: T2, RAS guanyl-releasing protein 1; test: Activation of GFP-tagged RasGRP1 (unknown origin) expressed in HEK293 cells assessed as ERK1/2 phosphorylation after 30 mins by immunoblot method; format: cell-based; in short: as §1
Homo sapiens [6] = species on record: Homo sapiens; test: Selectivity ratio of EC50 for PKCdelta (unknown origin) expressed in human LNCAP cells harboring GFP-tagged RasGRP1 to EC50 for GFP-tagged RasGRP1 (unknown origin) expressed in human LNCAP cells; format: cell-based
Homo sapiens [7] = species on record: Homo sapiens; test: Selectivity ratio of EC50 for PKCdelta (unknown origin) expressed in HEK293 cells harboring GFP-tagged RasGRP1 to EC50 for GFP-tagged RasGRP1 (unknown origin) expressed in HEK293 cells assessed as ERK1/2 phosphorylation; format: cell-based
Homo sapiens [8] = species on record: Homo sapiens; test: Selectivity ratio of EC50 for PKCdelta (unknown origin) expressed in HEK293 cells harboring GFP-tagged RasGRP3 to EC50 for GFP-tagged RasGRP3 (unknown origin) expressed in HEK293 cells assessed as ERK1/2 phosphorylation; format: cell-based
Homo sapiens [9] = species on record: Homo sapiens; test: Selectivity ratio of EC50 for PKCdelta (unknown origin) expressed in human LNCAP cells harboring GFP-tagged RasGRP1 to EC50 for GFP-tagged RasGRP1 (unknown origin) expressed in human LNCAP cells assessed as ERK1/2 phosphorylation; format: cell-based
Homo sapiens [10] = species on record: Homo sapiens; test: Selectivity ratio of EC50 for PKCdelta (unknown origin) expressed in human LNCAP cells harboring GFP-tagged RasGRP3 to EC50 for GFP-tagged RasGRP3 (unknown origin) expressed in human LNCAP cells assessed as ERK1/2 phosphorylation; format: cell-based
Homo sapiens [11] = species on record: Homo sapiens; test: Selectivity ratio of EC50 for PKCdelta in human Ramos cells expressing RasGRP3 to EC50 for RasGRP3 in human Ramos cells assessed as ERK1/2 phosphorylation; format: cell-based

Ki [1]: 0.00175 µM
EC50 [2]: 0.86 µM
EC50 [3]: 0.64 µM
EC50 [4]: 24.6 µM
EC50 [5]: 4.88 µM
SMILES: Cn1cc(/C=C2\CC(CO)(COC(=O)C(C)(C)C)OC2=O)c2ccccc21 (stereo unspecified)
Ratio EC50 (Homo sapiens [6]): 8.3
Ratio EC50 (Homo sapiens [7]): 2.6
Ratio EC50 (Homo sapiens [8]): 3.6
Ratio EC50 (Homo sapiens [9]): 2.2
Ratio EC50 (Homo sapiens [10]): 2.8
Ratio EC50 (Homo sapiens [11]): 4
